Tests used:
CAKI-1 [1] = test: Antiproliferative activity against human CAKI-1 cells assessed as cell growth inhibition by measuring lethal concentration incubated for 48 hrs by sulforhodamine B assay; assay type: functional; details: read-out: LC50 (the source's name)
SN12C = test: Antiproliferative activity against human SN12C cells assessed as cell growth at 0.000001 M incubated for 48 hrs by SRB assay relative to control; assay type: functional; details: read-out: Activity
HOP-92 [2] = test: Antiproliferative activity against human HOP-92 cells assessed as cell growth at 0.00000001 M incubated for 48 hrs by SRB assay relative to control; assay type: functional; details: dose 10 nM, read-out: Activity
Method in brief: (§1)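 NCI-60 five-dose screen (10^-4 to 10^-8 M). Cells grown in RPMI 1640 with 5% FBS and 2 mM L-glutamine, plated at 5,000-40,000 cells/well and preincubated 24 h. Drug given from DMSO stock, then 48 h at 37 °C, 5% CO2. For adherent lines, cells fixed with cold TCA, SRB-stained and read at 515 nm. Percent growth taken against time-zero and untreated control.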

UACC-62 = test: Antiproliferative activity against human UACC-62 cells assessed as cell growth at 0.00000001 M incubated for 48 hrs by SRB assay relative to control; assay type: functional; details: dose 10 nM, read-out: Activity
HOP-62 = test: Antiproliferative activity against human HOP-62 cells assessed as cell growth inhibition by measuring lethal concentration incubated for 48 hrs by sulforhodamine B assay; assay type: functional; details: read-out: LC50 (the source's name)
SF-268 [3] = test: Antiproliferative activity against human SF-268 cells assessed as cell growth at 0.00001 M incubated for 48 hrs by SRB assay relative to control; assay type: functional; details: read-out: Activity
HT-29 = test: Growth inhibition against human HT-29 cells incubated for 48 hrs by sulforhodamine B assay; assay type: functional
SF-268 [4] = test: Antiproliferative activity against human SF-268 cells assessed as cell growth at 0.00000001 M incubated for 48 hrs by SRB assay relative to control; assay type: functional; details: dose 10 nM, read-out: Activity
SK-MEL-28 [5] = test: Growth inhibition against human SK-MEL-28 cells incubated for 48 hrs by sulforhodamine B assay; assay type: functional
CAKI-1 [6] = test: Antiproliferative activity against human CAKI-1 cells assessed as cell growth at 0.0001 M incubated for 48 hrs by SRB assay relative to control; assay type: functional; details: read-out: Activity
Method in brief: (§2)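 NCI-60 five-dose screen over 10^-4–10^-8 M (10-fold dilutions). Cells grown in RPMI 1640 with 5% FBS and 2 mM L-glutamine, seeded at 5,000–40,000 cells/well and preincubated 24 h. Drug from DMSO stock, 48 h at 37 °C, 5% CO2. Adherent cells TCA-fixed and stained with 0.4% SRB; A515 read. Percent growth = (Ti−Tz)/(C−Tz)×100, or (Ti−Tz)/Tz×100 when Ti<Tz.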

HEK293 = test: Cytotoxicity against human HEK293 cells assessed as reduction in cell viability at 0.0001 M incubated for 48 hrs by MTT colorimetric assay relative to control; assay type: toxicity, cell-based; details: hek293, 48 h, 100 µM
MDA-MB-231 = test: Growth inhibition against human MDA-MB-231 cells assessed as total growth inhibitory concentration incubated for 48 hrs by sulforhodamine B assay; assay type: functional
BT-549 = test: Antiproliferative activity against human BT-549 cells assessed as cell growth inhibition by measuring lethal concentration incubated for 48 hrs by sulforhodamine B assay; assay type: functional; details: read-out: LC50 (the source's name)
UACC-257 = test: Antiproliferative activity against human UACC-257 cells assessed as cell growth at 0.00001 M incubated for 48 hrs by SRB assay relative to control; assay type: functional; details: read-out: Activity
RXF 393 [7] = test: Antiproliferative activity against human RXF 393 cells assessed as cell growth at 0.00001 M incubated for 48 hrs by SRB assay relative to control; assay type: functional; details: read-out: Activity
HCT-15 = test: Antiproliferative activity against human HCT-15 cells assessed as cell growth at 0.00000001 M incubated for 48 hrs by SRB assay relative to control; assay type: functional; details: dose 10 nM, read-out: Activity; method in brief: as §1
OVCAR-4 = test: Antiproliferative activity against human OVCAR-4 cells assessed as cell growth at 0.00000001 M incubated for 48 hrs by SRB assay relative to control; assay type: functional; details: dose 10 nM, read-out: Activity
OVCAR-8 [8] = test: Growth inhibition against human OVCAR-8 cells incubated for 48 hrs by sulforhodamine B assay; assay type: functional
KM12 = test: Growth inhibition against human KM12 cells assessed as total growth inhibitory concentration incubated for 48 hrs by sulforhodamine B assay; assay type: functional
HCT-116 [9] = test: Antiproliferative activity against human HCT-116 cells assessed as cell growth at 0.00000001 M incubated for 48 hrs by SRB assay relative to control; assay type: functional; details: dose 10 nM, read-out: Activity; method in brief: as §1
RXF 393 [10] = test: Antiproliferative activity against human RXF 393 cells assessed as cell growth at 0.0000001 M incubated for 48 hrs by SRB assay relative to control; assay type: functional; details: dose 100 nM, read-out: Activity
HCT-116 [11] = test: Antiproliferative activity against human HCT-116 cells assessed as cell growth at 0.00001 M incubated for 48 hrs by SRB assay relative to control; assay type: functional; details: read-out: Activity; method in brief: as §1
MOLT-4 = test: Antiproliferative activity against human MOLT-4 cells assessed as cell growth at 0.0001 M incubated for 48 hrs by SRB assay relative to control; assay type: functional; details: read-out: Activity
OVCAR-8 [12] = test: Antiproliferative activity against human OVCAR-8 cells assessed as cell growth at 0.00000001 M incubated for 48 hrs by SRB assay relative to control; assay type: functional; details: dose 10 nM, read-out: Activity
OVCAR-5 = test: Antiproliferative activity against human OVCAR-5 cells assessed as cell growth inhibition by measuring lethal concentration incubated for 48 hrs by sulforhodamine B assay; assay type: functional; details: read-out: LC50 (the source's name)
HCC 2998 = test: Growth inhibition against human HCC 2998 cells assessed as total growth inhibitory concentration incubated for 48 hrs by sulforhodamine B assay; assay type: functional
A549 [13] = test: Growth inhibition against human A549 cells assessed as total growth inhibitory concentration incubated for 48 hrs by sulforhodamine B assay; assay type: functional
SW-620 = test: Antiproliferative activity against human SW620 cells assessed as cell growth at 0.00000001 M incubated for 48 hrs by SRB assay relative to control; assay type: functional; details: dose 10 nM, read-out: Activity
786-0 = test: Antiproliferative activity against human 786-0 cells assessed as cell growth at 0.00001 M incubated for 48 hrs by SRB assay relative to control; assay type: functional; details: read-out: Activity; method in brief: as §2
SK-MEL-2 = test: Antiproliferative activity against human SK-MEL-2 cells assessed as cell growth at 0.0001 M incubated for 48 hrs by SRB assay relative to control; assay type: functional; details: read-out: Activity
HOP-92 [14] = test: Antiproliferative activity against human HOP-92 cells assessed as cell growth at 0.0000001 M incubated for 48 hrs by SRB assay relative to control; assay type: functional; details: dose 100 nM, read-out: Activity; method in brief: as §1
NCI-H226 = test: Growth inhibition against human NCI-H226 cells incubated for 48 hrs by sulforhodamine B assay; assay type: functional
A549 [15] = test: Growth inhibition against human A549 cells incubated for 48 hrs by sulforhodamine B assay; assay type: functional
IGROV-1 [16] = test: Antiproliferative activity against human IGROV-1 cells assessed as cell growth at 0.0000001 M incubated for 48 hrs by SRB assay relative to control; assay type: functional; details: dose 100 nM, read-out: Activity
SK-MEL-28 [17] = test: Antiproliferative activity against human SK-MEL-28 cells assessed as cell growth inhibition by measuring lethal concentration incubated for 48 hrs by sulforhodamine B assay; assay type: functional; details: read-out: LC50 (the source's name)
IGROV-1 [18] = test: Antiproliferative activity against human IGROV-1 cells assessed as cell growth at 0.000001 M incubated for 48 hrs by SRB assay relative to control; assay type: functional; details: read-out: Activity

| SMILES | CC50 (CAKI-1 [1]) | growth at 1 µM (SN12C) | growth at 0.01 µM (HOP-92 [2]) | growth at 0.01 µM (UACC-62) | CC50 (HOP-62) | growth at 10 µM (SF-268 [3]) | GI50 (HT-29) | growth at 0.01 µM (SF-268 [4]) | GI50 (SK-MEL-28 [5]) | growth at 100 µM (CAKI-1 [6]) | Activity (HEK293) | TGI (MDA-MB-231) | CC50 (BT-549) | growth at 10 µM (UACC-257) | growth at 10 µM (RXF 393 [7]) | growth at 0.01 µM (HCT-15) | growth at 0.01 µM (OVCAR-4) | GI50 (OVCAR-8 [8]) | TGI (KM12) | growth at 0.01 µM (HCT-116 [9]) | other results |
| --- | --- | --- | --- | --- | --- | --- | --- | --- | --- | --- | --- | --- | --- | --- | --- | --- | --- | --- | --- | --- | --- |
| COc1ccc(-c2cn3ccnc3c(-c3ccc4ncn(C5CCCCC5)c4c3)n2)cc1 | > 100 µM | 66% | 96% | 94% | > 100 µM | 25% | 0.383 µM | 96% | 2.1 µM | 26% | 19.05% | > 100 µM | > 100 µM | 60% | -2% | 94% | 96% | 3.16 µM | > 100 µM | 95% | growth at 0.1 µM (RXF 393 [10]): 104%; growth at 10 µM (HCT-116 [11]): -15%; growth at 100 µM (MOLT-4): 22%; growth at 0.01 µM (OVCAR-8 [12]): 105%; CC50 (OVCAR-5): > 100 µM; TGI (HCC 2998): > 100 µM; TGI (A549 [13]): > 100 µM; growth at 0.01 µM (SW-620): 98%; growth at 10 µM (786-0): -32%; growth at 100 µM (SK-MEL-2): 3%; growth at 0.1 µM (HOP-92 [14]): 94%; GI50 (NCI-H226): 2.97 µM; GI50 (A549 [15]): 1.83 µM; growth at 0.1 µM (IGROV-1 [16]): 90%; CC50 (SK-MEL-28 [17]): > 100 µM; growth at 1 µM (IGROV-1 [18]): 49% |
| c1ccc(Cn2cnc3ccc(-c4nc(-c5ccc6c(c5)ncn6C5CCCCC5)cn5ccnc45)cc32)cc1 | > 100 µM | 95% | 88% | 92% | > 100 µM | 2% | 1.89 µM | 96% | 2.43 µM | 23% | 18.05% | 3.69 µM | 5.96 µM | -64% | -79% | 92% | 94% | 2.6 µM | 4.93 µM | 89% | growth at 0.1 µM (RXF 393 [10]): 105%; growth at 10 µM (HCT-116 [11]): -74%; growth at 100 µM (MOLT-4): 4%; growth at 0.01 µM (OVCAR-8 [12]): 106%; CC50 (OVCAR-5): > 100 µM; TGI (HCC 2998): 3.41 µM; TGI (A549 [13]): 4.97 µM; growth at 0.01 µM (SW-620): 100%; growth at 10 µM (786-0): 4%; growth at 100 µM (SK-MEL-2): -33%; growth at 0.1 µM (HOP-92 [14]): 98%; GI50 (NCI-H226): 2.93 µM; GI50 (A549 [15]): 2.33 µM; growth at 0.1 µM (IGROV-1 [16]): 93%; CC50 (SK-MEL-28 [17]): > 100 µM; growth at 1 µM (IGROV-1 [18]): 73% |

— ChEMBL document CHEMBL5247578, “Effective synthesis of benzimidazoles-imidazo[1,2-a]pyrazine conjugates: A comparative study of mono-and bis-benzimidazoles for antitumor activity” (Eur J Med Chem, 2019)
